Assay results taken from ChEMBL document CHEMBL1126019, “Synthesis, stability, and biological evaluation of water-soluble prodrugs of a new echinocandin lipopeptide. Discovery of a potential clinical agent for the treatment of systemic candidiasis and Pneumocystis carinii pneumonia (PCP)” (J Med Chem, 1992).

Assays:
Fungi [1] = test: Minimum fungicidal concentration against Candida albicans MY 1028; assay type: functional, organism-based
Summary of the method: (§1)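 Clinical isolates in yeast nitrogen base with 1% dextrose, inoculated with about 5×10^3 CFU per well. Drug was tested by 2-fold serial dilution from 128 to 0.06 µg/mL, with growth for 24 h at 35 °C. 1.5-µL aliquots were then spotted onto Sabouraud dextrose agar and incubated at 35 °C for 24 h. MFC was the lowest concentration giving fewer than five colonies per spot. Duplicate determinations.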

Fungi [2] = test: Minimum fungicidal concentration against Candida tropicalis MY 1012; assay type: functional, organism-based; summary of the method: as §1
Homo sapiens = species: Homo sapiens; test: Hemolytic potential was determined as the minimum lytic concentration against human red blood cells; assay type: functional, cell-based
Summary of the method: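 Compounds were serially diluted in water containing 10% DMSO and added to whole human blood, then incubated 2 h at 37 °C. Red cell lysis was scored visually, and the lowest lytic concentration was recorded.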

[3] = Inhibitory activity against glucan synthesis; assay type: functional
Fungi [4] = test: Minimum fungicidal concentration against Candida albicans MY 1055; assay type: functional, organism-based; summary of the method: as §1
Fungi [5] = test: Minimum fungicidal concentration against Candida parapsilosis MY 1010; assay type: functional, organism-based; summary of the method: as §1
Fungi [6] = test: Minimum fungicidal concentration against Candida pseudotropicalis MY 1100; assay type: functional, organism-based
Summary of the method: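 Clinical isolates were inoculated at about 5×10^3 CFU into yeast nitrogen base with 1% dextrose, with drug in 2-fold dilutions from 128 to 0.06 µg/mL, and grown 24 h at 35 °C. Then 1.5 µL aliquots were spotted on Sabouraud dextrose agar and held 24 h at 35 °C. MFC is the lowest concentration giving fewer than five colonies per spot, from duplicate determinations.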

Mus musculus = species: Mus musculus; test: Minimum effect dose required to reduce the number of colony forming units in per gram kidney of mice after being challenged, by tail vein injection, with 5 X l0e4 cells of Candida albicans (MY 1055); assay type: functional
Summary of the method: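 DBA/2 mice (5 per dose level) were infected intravenously and dosed ip with vehicle sham or 1.5, 3.0 or 6.0 mg/kg twice daily for 4 days. On day 7 post-infection, kidneys were cultured on SDA (35 °C, 24 h) and CFU/g counted. MED99 is the dose giving ≥99% CFU/g reduction versus vehicle sham.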

Rattus norvegicus = species: Rattus norvegicus; test: Minimum effect dose required to reduce the number of alveolor cyst load in rat Pneumocystis carinii pneumonia assay; assay type: functional
Summary of the method: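 Immunosuppressed Sprague-Dawley rats with confirmed infection (5 per dose level) were dosed subcutaneously, 0.15 and 0.60 mg/kg twice daily for 4 days. On day 5, lungs were homogenized and cysts counted microscopically in a known amount of homogenate. MED90 is the dose giving ≥90% cyst reduction versus vehicle sham controls.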

Compound | Concentration (Fungi [1]) | Concentration (Fungi [2]) | Concentration (Homo sapiens) | IC50 [3] | Concentration (Fungi [4]) | Concentration (Fungi [5]) | Concentration (Fungi [6]) | MED99 (Mus musculus) | MED90 (Rattus norvegicus)
CCC(C)CC(C)CCCCCCCCC(=O)N[C@H]1C[C@@H](O)[C@@H](O)NC(=O)[C@@H]2[C@@H](O)CCN2C(=O)[C@H]([C@@H](O)CC(N)=O)NC(=O)[C@H]([C@H](O)[C@@H](O)c2ccc(OC(=O)CCN)cc2)NC(=O)[C@@H]2C[C@@H](O)CN2C(=O)[C@H]([C@H](C)O)NC1=O (some centres not stated) | 1 µg/mL | 0.5 µg/mL | 100 µg/mL | 0.2 µM | 1 µg/mL | 16 µg/mL | – | – | –
CCC(C)CC(C)CCCCCCCCC(=O)N[C@H]1C[C@@H](O)[C@@H](O)NC(=O)[C@@H]2[C@@H](O)CCN2C(=O)[C@H]([C@@H](O)CC(N)=O)NC(=O)[C@H]([C@H](O)[C@@H](O)c2ccc(OC(=O)N(C)CC(=O)O)cc2)NC(=O)[C@@H]2C[C@@H](O)CN2C(=O)[C@H]([C@H](C)O)NC1=O (some centres not stated) | 2 µg/mL | 1 µg/mL | 25 µg/mL | > 1 µM | 2 µg/mL | – | 8 µg/mL | – | –
CCC(C)CC(C)CCCCCCCCC(=O)N[C@H]1C[C@@H](O)[C@@H](O)NC(=O)[C@@H]2[C@@H](O)CCN2C(=O)[C@H]([C@@H](O)CC(N)=O)NC(=O)[C@H]([C@H](O)[C@@H](O)c2ccc(OC(=O)NCC(=O)O)cc2)NC(=O)[C@@H]2C[C@@H](O)CN2C(=O)[C@H]([C@H](C)O)NC1=O (some centres not stated) | 4 µg/mL | 8 µg/mL | > 400 µg/mL | > 10 µM | 4 µg/mL | – | 32 µg/mL | – | –
CCC(C)CC(C)CCCCCCCCC(=O)N[C@H]1C[C@@H](O)[C@@H](O)NC(=O)[C@@H]2[C@@H](O)CCN2C(=O)[C@H]([C@@H](O)CC(N)=O)NC(=O)[C@H]([C@H](O)[C@@H](O)c2ccc(OC(=O)NCCC(=O)O)cc2)NC(=O)[C@@H]2C[C@@H](O)CN2C(=O)[C@H]([C@H](C)O)NC1=O (some centres not stated) | 128 µg/mL | 128 µg/mL | > 400 µg/mL | > 10 µM | 128 µg/mL | > 128 µg/mL | – | – | –
CCC(C)CC(C)CCCCCCCCC(=O)N[C@H]1C[C@@H](O)[C@@H](O)NC(=O)[C@@H]2[C@@H](O)CCN2C(=O)[C@H]([C@@H](O)CC(N)=O)NC(=O)[C@H]([C@H](O)[C@@H](O)c2ccc(OC(=O)NCCN(C)C)cc2)NC(=O)[C@@H]2C[C@@H](O)CN2C(=O)[C@H]([C@H](C)O)NC1=O (some centres not stated) | 1 µg/mL | 1 µg/mL | 25 µg/mL | 1 µM | 1 µg/mL | – | 64 µg/mL | – | –
CCC(C)CC(C)CCCCCCCCC(=O)N[C@H]1C[C@@H](O)[C@@H](O)NC(=O)[C@@H]2[C@@H](O)CCN2C(=O)[C@H]([C@@H](O)CC(N)=O)NC(=O)[C@H]([C@H](O)[C@@H](O)c2ccc(OC(=O)CCCC(=O)O)cc2)NC(=O)[C@@H]2C[C@@H](O)CN2C(=O)[C@H]([C@@H](C)O)NC1=O (some centres not stated) | – | – | – | – | – | – | – | 6 mg/kg | 0.6 mg/kg
CCC(C)CC(C)CCCCCCCCC(=O)N[C@H]1C[C@@H](O)[C@@H](O)NC(=O)[C@@H]2[C@@H](O)CCN2C(=O)[C@H]([C@@H](O)CC(N)=O)NC(=O)[C@H]([C@H](O)[C@@H](O)c2ccc(OC(=O)NCCN(C)C)cc2)NC(=O)[C@@H]2C[C@@H](O)CN2C(=O)[C@H]([C@@H](C)O)NC1=O.O=C(O)C(F)(F)F (some centres not stated) | – | – | – | – | – | – | – | 6 mg/kg | 0.6 mg/kg
CCC(C)CC(C)CCCCCCCCC(=O)N[C@H]1C[C@@H](O)[C@@H](O)NC(=O)[C@@H]2[C@@H](O)CCN2C(=O)[C@H]([C@@H](O)CC(N)=O)NC(=O)[C@H]([C@H](O)[C@@H](O)c2ccc(OC(=O)CCCC(=O)O)cc2)NC(=O)[C@@H]2C[C@@H](O)CN2C(=O)[C@H]([C@H](C)O)NC1=O (some centres not stated) | 0.5 µg/mL | 0.5 µg/mL | > 400 µg/mL | 1 µM | 0.5 µg/mL | – | 2 µg/mL | – | –
CCC(C)CC(C)CCCCCCCCC(=O)N[C@H]1C[C@@H](O)[C@@H](O)NC(=O)[C@@H]2[C@@H](O)CCN2C(=O)[C@H]([C@@H](O)CC(N)=O)NC(=O)[C@H]([C@H](O)[C@@H](O)c2ccc(OC(=O)OCCN(C)C)cc2)NC(=O)[C@@H]2C[C@@H](O)CN2C(=O)[C@H]([C@@H](C)O)NC1=O.O=C(O)C(F)(F)F (some centres not stated) | – | – | – | – | – | – | – | 6 mg/kg | 0.6 mg/kg
